Results on eleven molecules are retold here after article PMC4589150 (Nature chemical biology, 2015).

The target in test [1] is fluorescein-phospho-SQEY-OH. The test is described as follows: fluorescence polarisation. A general note: Polarisation of emitted light reports the rotation of a fluorescent probe.
Test [2] concerns the target 53BP1-BRCT (Homo sapiens, UniProt Q12888). The test is described as follows: Fluorescence anisotropy competition binding against fluorescein-pSQEY-OH. In outline: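 Untagged 53BP1 tandem BRCT (6 μM; GST removed by PreScission, anion-exchange purified) with fluorescein-phospho-SQEY peptide (50 nM) and graded unlabelled competitor peptide. Buffer: 50 mM HEPES pH 7.5, 150 mM NaCl, 1 mM DTT. Anisotropy read after equilibration. IC50 from four-parameter sigmoidal fit. Ki from IC50 using bound/total ligand, receptor and direct-binding Kd.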

Test [3] deals with T1, fluorescein-SQEY-OH.
T1 sequence (peptide, fluorescein on the N-terminus; free C-terminal carboxylate): SQEY
Nature of the test: fluorescence polarisation.

For test [4], the target named is histone H4 methylated K20 (Homo sapiens) (UniProt P62805). The note with it: cited from earlier work.
Test [5] deals with T2, MDC1-BRCT (Homo sapiens, UniProt Q14676).
T2 sequence (Q14676 1883-2089): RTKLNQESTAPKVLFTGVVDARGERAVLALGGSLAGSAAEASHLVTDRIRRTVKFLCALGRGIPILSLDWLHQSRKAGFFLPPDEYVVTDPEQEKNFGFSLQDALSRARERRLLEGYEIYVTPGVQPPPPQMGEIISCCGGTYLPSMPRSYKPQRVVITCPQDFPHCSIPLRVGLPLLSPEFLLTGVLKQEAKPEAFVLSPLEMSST
Type of test: binding. In outline: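 E. coli-expressed, glutathione-affinity-purified MDC1-BRCT (200 nM) with biotinylated probe 1 (1 μM) and graded γH2AX competitor peptide (Ac-KKATQApSQEY-OH). Incubation 20 min on ice, then 365 nm UV for 15 min on ice. Cross-linked complexes detected by Western blot with streptavidin-based detection. Mean ± s.d., n=3.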

Test [6] concerns the target GST-53BP1 residues 1702-1972 (BRCT domains fragment) (Homo sapiens, UniProt Q12888). Type of test: binding. In outline: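 GST-53BP1 (residues 1702-1972; E. coli-expressed, glutathione-affinity purified, dialysed), 200 nM, with probe 1 or probe 2 (5 μM), or with probe 1 plus γH2AX peptide (100 μM). Incubation 20 min on ice, then 365 nm UV for 15 min on ice. Cross-linking read by streptavidin Western blot. Two independent experiments.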

For test [7], the system named is MDC1. Nature of the test: CLASPI 'selectivity filter' SILAC proteomics in HeLa lysate. The note with it: probes 5 μM, nocodazole-arrested HeLa lysate, SILAC LC-MS/MS. Format: binding. In outline: (§1)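 Heavy (13C615N4-Arg 22 mg/L, 13C615N2-Lys 50 mg/L) or light SILAC-labelled HeLa S3 cells, nocodazole-arrested, lysed by cryogenic grinding. Lysates photo-cross-linked with γH2AX probe 1 or H2AX probe 2 (5 μM), combined, streptavidin-captured (0.5% SDS, 90 min RT), washed, dithionite-eluted. SDS-PAGE, in-gel trypsin digestion, LC-MS/MS on LTQ-Orbitrap, SILAC ratio quantitation. Forward and reverse label-swap runs.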

The subject of test [8] is 53BP1. The description is as above. Format: binding. The conditions noted are these: probes 5 μM, nocodazole-arrested HeLa lysate, SILAC LC-MS/MS. In outline: as §1
In test [9] the test system is POLG. The test is described as above. Type of test: binding. The conditions noted are these: probes 5 μM, nocodazole-arrested HeLa lysate, SILAC LC-MS/MS. In outline:
as §1

In test [10] the test system is SIRT1. Described as above. Format: binding. The note with it: probes 5 μM, nocodazole-arrested HeLa lysate, SILAC LC-MS/MS. In outline:
as §1

Test [11] has as its system MCM2. Described as above. Type of test: binding. The conditions noted are these: probes 5 μM, nocodazole-arrested HeLa lysate, SILAC LC-MS/MS. In outline: as §1
Test [12] concerns the target 53BP1-BRCT (53BP1 tandem BRCT domains, residues 1702-1972), untagged (human) (UniProt Q12888). The test is described as follows: fluorescence polarisation.

Non-standard residues stand in square brackets, D forms with d. Residues, ends and D or L forms follow the SMILES beside them. No end group written: not given here. pS = N[C@@H](COP(=O)(O)O)C(=O)O

Chain of GST-53BP1 residues 1702-1972 (BRCT domains fragment) (Q12888 1702-1972): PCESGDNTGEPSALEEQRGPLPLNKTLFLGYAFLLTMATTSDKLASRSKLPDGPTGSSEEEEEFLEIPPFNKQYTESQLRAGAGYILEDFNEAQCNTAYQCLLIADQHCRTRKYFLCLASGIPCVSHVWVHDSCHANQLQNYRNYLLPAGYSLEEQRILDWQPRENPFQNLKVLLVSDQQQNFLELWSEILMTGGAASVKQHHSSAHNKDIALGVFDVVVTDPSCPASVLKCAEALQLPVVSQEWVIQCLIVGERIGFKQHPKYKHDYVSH
Chain of 53BP1-BRCT (53BP1 tandem BRCT domains, residues 1702-1972), untagged (human) (Q12888 1702-1972): as above
Chain of 53BP1-BRCT (Q12888 1702-1972): as above

Take “53BP1-BRCT R1811Q (from UniProt Q12888 1702-1972) (domain or fragment)”: the Kd in test [1] was determined as 35 µM.
For the molecule `NC(=O)CC[C@H](NC(=O)[C@@H](N)COP(=O)(O)O)C(=O)N[C@@H](CCC(=O)O)C(=O)N[C@@H](Cc1ccc(O)cc1)C(N)=O` [pSQEY-NH2] (H-[pS]QEY-NH2), in [2], the Ki came to 25 ± 0.58 µM.
Regarding “53BP1-BRCT (53BP1 tandem BRCT domains, residues 1702-1972), untagged (from UniProt Q12888 1702-1972) (domain or fragment)”, the percent of peptide bound at 50 μM 53BP1-BRCT in test [3] turned out to be 10%. The Kd in [1] was 2.7 µM.
Consider “53BP1 tandem Tudor (from UniProt Q12888)”, for which, in test [4], the Kd is 20 µM.
In turn, `CC(=O)N[C@@H](CCCCN)C(=O)N[C@@H](CCCCN)C(=O)N[C@@H](C)C(=O)N[C@H](C(=O)N[C@@H](CCC(N)=O)C(=O)N[C@@H](C)C(=O)N[C@@H](COP(=O)(O)O)C(=O)N[C@@H](CCC(N)=O)C(=O)N[C@@H](CCC(=O)O)C(=O)N[C@@H](Cc1ccc(O)cc1)C(=O)O)[C@@H](C)O` [γH2AX peptide, Ac-KKATQApSQEY-OH, reference compound] (Ac-KKATQA[pS]QEY-OH) gave an IC50 in test [5] of 4.4 ± 1.6 µM. This molecule had a Kd in [6] of less than 100 µM.
`NC(=O)CC[C@H](NC(=O)[C@@H](N)COP(=O)(O)O)C(=O)N[C@@H](CCC(=O)O)C(=O)N[C@@H](Cc1ccc(O)cc1)C(=O)O` [pSQEY-OH] (H-[pS]QEY-OH) registered a Ki in [2] of 7.5 ± 1.1 µM.
In the case of `CC(=O)N[C@@H](Cc1cn(CCc2ccc(O)c(N=Nc3ccc(C(=O)NCCOCCOCCOCCOCCNC(=O)CCCC[C@@H]4SC[C@@H]5NC(=O)N[C@@H]54)cc3)c2)nn1)C(=O)N[C@@H](CCCCN)C(=O)N[C@@H](CCCCN)C(=O)N[C@@H](C)C(=O)N[C@@H](Cc1ccc(C(=O)c2ccccc2)cc1)C(=O)N[C@@H](CCC(N)=O)C(=O)N[C@@H](C)C(=O)N[C@@H](COP(=O)(O)O)C(=O)N[C@@H](CCC(N)=O)C(=O)N[C@@H](CCC(=O)O)C(=O)N[C@@H](Cc1ccc(O)cc1)C(=O)O` [probe 1], the “photo-cross-linking to BRCT domains fragment (in words)” value in test [6] (probe 5 μM, streptavidin Western blot, representative of 2 experiments) is “robust cross-linking”. Further, the “enrichment ratio of MDC1, probe 1 relative to probe 2” value in test [7] was 3.9. In test [8], the “enrichment ratio of 53BP1, probe 1 relative to probe 2” value was found to be 4.9. Besides, in test [9], the “enrichment ratio of POLG, probe 1 relative to probe 2” value is reported as 2.5–3.5. For the same molecule, the “enrichment ratio of SIRT1, probe 1 relative to probe 2” value in test [10] was 2.5–3.5. Besides, in test [11], the “enrichment ratio of MCM2, probe 1 relative to probe 2” value is reported as 2.5–3.5.
With “53BP1-BRCT K1814M (from UniProt Q12888 1702-1972) (domain or fragment)”, the Kd in [1] was greater than 70 µM.

B1: phospho-SPTF-OH (peptide)
peptide: [pS]PTF-OH
In turn, B1 yielded a Ki in test [12] of 46 µM.

B2: phospho-SQEY-NH2 (peptide)
peptide: [pS]QEY-NH2
In the case of B2, the Ki in [12] was found to be 25 µM.

B3: unlabeled phospho-SQEY-OH tetrapeptide (peptide)
peptide: [pS]QEY-OH
In test [12], B3 yielded a Ki of 7.5 µM.

What is called Kd is the equilibrium constant for the complex coming apart. Broadly, the Ki is the dissociation constant of the complex between target and ligand, obtained from inhibition or displacement. Low readings indicate higher affinity, high ones lower affinity. As usually defined, the IC50 is the concentration needed to halve the response being measured. A lower IC50 goes with greater potency in that assay.
